Reference: the M2OR odorant receptor database

Key:
Settings in all cases: stereoisomer not certain
[1] = target: T1, OR10J5 (Homo sapiens) (UniProt Q8NHC4)
T1 sequence (whole entry): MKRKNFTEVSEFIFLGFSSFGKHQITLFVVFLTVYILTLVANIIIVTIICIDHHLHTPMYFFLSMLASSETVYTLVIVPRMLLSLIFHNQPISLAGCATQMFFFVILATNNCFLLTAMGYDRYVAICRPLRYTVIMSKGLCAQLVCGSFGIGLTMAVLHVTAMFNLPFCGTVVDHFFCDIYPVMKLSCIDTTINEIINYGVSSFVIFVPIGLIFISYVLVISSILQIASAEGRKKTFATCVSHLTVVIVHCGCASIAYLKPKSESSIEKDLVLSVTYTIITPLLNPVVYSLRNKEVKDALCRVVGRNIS
In short: (§1)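 Each entry records the cell line, G-protein, co-transfected protein and tags used. Methods varied with the source, often transient luciferase assays in mammalian cell lines. A receptor–molecule pair is called responsive (active) if the original authors judged its signal statistically different from baseline and non-responsive (inactive) otherwise.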

[2] = target: T2, OR10G2 (Homo sapiens) (UniProt Q8NGC3)
T2 sequence (whole entry): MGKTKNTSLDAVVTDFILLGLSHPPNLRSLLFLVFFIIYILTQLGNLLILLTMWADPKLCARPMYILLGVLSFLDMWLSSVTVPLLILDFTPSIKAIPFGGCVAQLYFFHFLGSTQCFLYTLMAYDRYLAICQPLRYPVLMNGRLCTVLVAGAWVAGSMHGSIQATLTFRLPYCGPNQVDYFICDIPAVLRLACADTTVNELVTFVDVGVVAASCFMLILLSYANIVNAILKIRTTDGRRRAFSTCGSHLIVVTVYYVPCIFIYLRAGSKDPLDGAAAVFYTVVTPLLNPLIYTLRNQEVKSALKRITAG
In short: as §1

[3] = target: T3, OR10G3 (Homo sapiens) (UniProt Q8NGC4)
T3 sequence (whole entry): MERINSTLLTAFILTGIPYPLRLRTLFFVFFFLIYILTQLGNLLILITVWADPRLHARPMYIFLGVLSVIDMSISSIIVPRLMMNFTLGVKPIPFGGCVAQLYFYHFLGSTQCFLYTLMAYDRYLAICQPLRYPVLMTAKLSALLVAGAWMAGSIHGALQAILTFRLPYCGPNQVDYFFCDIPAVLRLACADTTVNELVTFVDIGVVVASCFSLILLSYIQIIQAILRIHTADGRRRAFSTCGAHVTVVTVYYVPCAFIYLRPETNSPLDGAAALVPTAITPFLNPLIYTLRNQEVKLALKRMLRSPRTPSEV
In short: as §1

[4] = target: T4, OR10G4 (Homo sapiens) (UniProt Q8NGN3)
T4 sequence (whole entry): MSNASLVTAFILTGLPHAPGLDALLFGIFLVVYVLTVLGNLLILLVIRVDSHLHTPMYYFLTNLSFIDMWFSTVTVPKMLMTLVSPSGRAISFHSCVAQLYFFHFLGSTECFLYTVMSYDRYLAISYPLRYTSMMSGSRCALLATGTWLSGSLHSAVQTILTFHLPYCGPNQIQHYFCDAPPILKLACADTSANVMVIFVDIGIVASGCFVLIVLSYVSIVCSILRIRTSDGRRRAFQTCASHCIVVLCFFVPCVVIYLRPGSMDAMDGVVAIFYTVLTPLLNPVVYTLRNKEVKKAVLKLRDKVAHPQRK
In short: as §1

[5] = target: T5, OR10G6 (Homo sapiens) (UniProt Q8NH81)
T5 sequence (whole entry): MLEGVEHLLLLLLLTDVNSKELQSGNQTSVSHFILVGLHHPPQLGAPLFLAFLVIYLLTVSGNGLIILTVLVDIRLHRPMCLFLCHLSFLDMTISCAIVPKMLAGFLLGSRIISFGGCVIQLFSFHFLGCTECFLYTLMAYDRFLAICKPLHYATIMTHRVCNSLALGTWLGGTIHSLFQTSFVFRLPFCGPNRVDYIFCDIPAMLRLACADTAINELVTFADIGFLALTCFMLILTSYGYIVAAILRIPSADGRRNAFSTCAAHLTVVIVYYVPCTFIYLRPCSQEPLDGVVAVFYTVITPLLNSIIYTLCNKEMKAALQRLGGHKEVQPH
In short: as §1

[6] = target: T6, OR10G7 (Homo sapiens) (UniProt Q8NGN6)
T6 sequence (whole entry): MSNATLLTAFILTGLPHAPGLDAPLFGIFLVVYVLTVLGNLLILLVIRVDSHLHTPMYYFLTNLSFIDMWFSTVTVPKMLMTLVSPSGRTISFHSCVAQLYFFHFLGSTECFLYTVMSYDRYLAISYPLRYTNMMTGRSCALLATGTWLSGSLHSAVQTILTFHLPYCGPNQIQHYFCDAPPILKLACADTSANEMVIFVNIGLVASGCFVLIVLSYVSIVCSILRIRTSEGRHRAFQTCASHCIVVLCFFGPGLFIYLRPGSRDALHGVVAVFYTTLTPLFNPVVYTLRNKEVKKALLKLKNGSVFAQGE
In short: as §1

[7] = target: T7, OR10G8 (Homo sapiens) (UniProt Q8NGN5)
T7 sequence (whole entry): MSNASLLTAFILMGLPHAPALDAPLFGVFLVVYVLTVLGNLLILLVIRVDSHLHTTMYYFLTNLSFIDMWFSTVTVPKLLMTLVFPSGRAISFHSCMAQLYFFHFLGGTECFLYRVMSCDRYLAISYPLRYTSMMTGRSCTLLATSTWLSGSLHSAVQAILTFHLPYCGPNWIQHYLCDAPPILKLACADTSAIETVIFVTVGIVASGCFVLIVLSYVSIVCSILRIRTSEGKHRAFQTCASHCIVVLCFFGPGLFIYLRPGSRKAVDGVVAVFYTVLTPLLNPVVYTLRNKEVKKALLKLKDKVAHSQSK
In short: as §1

[8] = target: T8, OR10G9 (Homo sapiens) (UniProt Q8NGN4)
T8 sequence (whole entry): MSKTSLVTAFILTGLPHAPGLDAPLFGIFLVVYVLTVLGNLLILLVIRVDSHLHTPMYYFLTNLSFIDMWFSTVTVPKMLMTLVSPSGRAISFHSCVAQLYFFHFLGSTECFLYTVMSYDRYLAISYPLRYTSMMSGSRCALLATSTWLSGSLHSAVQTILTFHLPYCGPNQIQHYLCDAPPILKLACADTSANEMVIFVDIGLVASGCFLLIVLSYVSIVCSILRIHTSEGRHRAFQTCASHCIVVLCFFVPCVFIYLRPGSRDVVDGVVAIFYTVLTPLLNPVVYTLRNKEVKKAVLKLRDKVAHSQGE
In short: as §1

[9] = target: T9, OR10H1 (Homo sapiens) (UniProt Q9Y4A9)
T9 sequence (whole entry): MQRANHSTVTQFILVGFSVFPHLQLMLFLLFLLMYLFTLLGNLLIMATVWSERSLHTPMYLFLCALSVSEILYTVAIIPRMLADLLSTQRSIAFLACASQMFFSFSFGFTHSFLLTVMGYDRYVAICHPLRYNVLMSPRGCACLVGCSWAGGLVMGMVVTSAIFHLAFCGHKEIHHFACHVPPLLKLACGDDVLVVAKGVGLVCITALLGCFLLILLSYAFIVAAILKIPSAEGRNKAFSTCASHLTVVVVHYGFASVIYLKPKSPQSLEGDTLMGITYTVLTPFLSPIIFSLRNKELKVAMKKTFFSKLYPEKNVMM
In short: as §1

[10] = target: T10, OR10H2 (Homo sapiens) (UniProt O60403)
T10 sequence (whole entry): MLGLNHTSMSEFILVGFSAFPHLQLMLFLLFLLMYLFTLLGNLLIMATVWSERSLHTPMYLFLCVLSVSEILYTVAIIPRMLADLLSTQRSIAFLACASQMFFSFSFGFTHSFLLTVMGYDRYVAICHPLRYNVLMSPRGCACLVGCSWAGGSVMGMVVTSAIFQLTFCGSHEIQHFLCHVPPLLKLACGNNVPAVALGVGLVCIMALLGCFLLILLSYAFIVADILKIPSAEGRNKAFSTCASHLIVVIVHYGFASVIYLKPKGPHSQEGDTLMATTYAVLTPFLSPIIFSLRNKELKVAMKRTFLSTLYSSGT
In short: as §1

[11] = target: T11, OR10H3 (Homo sapiens) (UniProt O60404)
T11 sequence (whole entry): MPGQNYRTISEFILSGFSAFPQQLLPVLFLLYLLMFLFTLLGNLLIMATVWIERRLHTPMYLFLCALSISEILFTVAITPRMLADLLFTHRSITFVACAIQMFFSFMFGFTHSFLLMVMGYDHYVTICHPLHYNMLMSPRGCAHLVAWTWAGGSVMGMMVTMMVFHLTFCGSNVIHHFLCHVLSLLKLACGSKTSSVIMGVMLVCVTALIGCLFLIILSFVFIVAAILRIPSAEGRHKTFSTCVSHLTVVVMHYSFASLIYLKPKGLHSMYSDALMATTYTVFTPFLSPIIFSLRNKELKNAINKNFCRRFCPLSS
In short: as §1

[12] = target: T12, OR10H4 (Homo sapiens) (UniProt Q8NGA5)
T12 sequence (whole entry): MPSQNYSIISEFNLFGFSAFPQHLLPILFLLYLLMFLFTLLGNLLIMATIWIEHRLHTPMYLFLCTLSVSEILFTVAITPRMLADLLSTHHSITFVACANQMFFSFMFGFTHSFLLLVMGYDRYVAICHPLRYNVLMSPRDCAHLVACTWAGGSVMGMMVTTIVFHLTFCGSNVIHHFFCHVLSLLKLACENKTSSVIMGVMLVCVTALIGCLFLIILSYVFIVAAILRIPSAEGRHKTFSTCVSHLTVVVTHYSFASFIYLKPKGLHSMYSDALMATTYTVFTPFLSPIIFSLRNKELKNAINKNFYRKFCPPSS
In short: as §1

[13] = target: T13, OR10H5 (Homo sapiens) (UniProt Q8NGA6)
T13 sequence (whole entry): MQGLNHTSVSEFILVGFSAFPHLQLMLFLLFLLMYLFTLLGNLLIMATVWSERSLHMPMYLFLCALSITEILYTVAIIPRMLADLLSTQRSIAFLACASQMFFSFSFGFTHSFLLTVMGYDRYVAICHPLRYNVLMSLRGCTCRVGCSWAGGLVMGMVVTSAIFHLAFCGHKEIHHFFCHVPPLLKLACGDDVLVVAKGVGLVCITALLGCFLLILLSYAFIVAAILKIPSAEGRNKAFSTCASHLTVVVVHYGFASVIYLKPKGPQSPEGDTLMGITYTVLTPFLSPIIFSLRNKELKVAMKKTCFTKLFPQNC
In short: as §1

[14] = target: T14, OR10J1 (Homo sapiens) (UniProt P30954)
T14 sequence (whole entry): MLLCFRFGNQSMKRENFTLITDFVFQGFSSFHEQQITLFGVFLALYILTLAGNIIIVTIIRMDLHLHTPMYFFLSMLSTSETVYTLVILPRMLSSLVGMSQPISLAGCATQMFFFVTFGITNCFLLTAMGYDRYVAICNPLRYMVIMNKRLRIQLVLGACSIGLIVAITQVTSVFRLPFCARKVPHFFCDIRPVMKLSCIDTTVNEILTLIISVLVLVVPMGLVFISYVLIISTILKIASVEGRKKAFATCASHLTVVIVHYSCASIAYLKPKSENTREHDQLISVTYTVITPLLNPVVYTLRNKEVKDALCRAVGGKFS
In short: as §1

[15] = target: T15, OR10J3 (Homo sapiens) (UniProt Q5JRS4)
T15 sequence (whole entry): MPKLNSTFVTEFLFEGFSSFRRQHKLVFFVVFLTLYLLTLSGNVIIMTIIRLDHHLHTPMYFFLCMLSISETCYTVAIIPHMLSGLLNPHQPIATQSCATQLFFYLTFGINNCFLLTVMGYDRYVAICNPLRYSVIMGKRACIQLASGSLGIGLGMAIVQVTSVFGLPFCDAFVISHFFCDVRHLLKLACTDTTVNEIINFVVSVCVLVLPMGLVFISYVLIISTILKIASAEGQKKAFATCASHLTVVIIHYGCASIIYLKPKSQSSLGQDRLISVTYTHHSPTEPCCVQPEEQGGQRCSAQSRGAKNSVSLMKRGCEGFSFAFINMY
In short: as §1

[16] = target: T16, OR10K1 (Homo sapiens) (UniProt Q8NGX5)
T16 sequence (whole entry): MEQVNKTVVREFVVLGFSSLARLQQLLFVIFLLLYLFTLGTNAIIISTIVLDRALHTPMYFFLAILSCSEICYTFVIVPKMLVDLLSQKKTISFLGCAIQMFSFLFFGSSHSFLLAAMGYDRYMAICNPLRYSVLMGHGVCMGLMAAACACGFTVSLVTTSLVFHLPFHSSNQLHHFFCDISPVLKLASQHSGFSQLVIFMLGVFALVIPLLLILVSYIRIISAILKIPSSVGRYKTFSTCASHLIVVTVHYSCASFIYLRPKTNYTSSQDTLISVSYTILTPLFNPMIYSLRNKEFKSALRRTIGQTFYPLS
In short: as §1

[17] = target: T17, OR10K2 (Homo sapiens) (UniProt Q6IF99)
T17 sequence (whole entry): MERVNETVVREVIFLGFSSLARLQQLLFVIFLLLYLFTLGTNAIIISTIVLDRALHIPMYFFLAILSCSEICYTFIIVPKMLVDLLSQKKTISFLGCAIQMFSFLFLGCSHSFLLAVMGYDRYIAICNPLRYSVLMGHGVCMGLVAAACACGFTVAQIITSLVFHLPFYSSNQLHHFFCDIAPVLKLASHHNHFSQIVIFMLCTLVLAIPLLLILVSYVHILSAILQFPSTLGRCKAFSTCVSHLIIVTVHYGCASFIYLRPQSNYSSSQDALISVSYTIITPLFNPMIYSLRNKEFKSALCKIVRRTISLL
In short: as §1

[18] = target: T18, OR10P1 (Homo sapiens) (UniProt Q8NGE3)
T18 sequence (whole entry): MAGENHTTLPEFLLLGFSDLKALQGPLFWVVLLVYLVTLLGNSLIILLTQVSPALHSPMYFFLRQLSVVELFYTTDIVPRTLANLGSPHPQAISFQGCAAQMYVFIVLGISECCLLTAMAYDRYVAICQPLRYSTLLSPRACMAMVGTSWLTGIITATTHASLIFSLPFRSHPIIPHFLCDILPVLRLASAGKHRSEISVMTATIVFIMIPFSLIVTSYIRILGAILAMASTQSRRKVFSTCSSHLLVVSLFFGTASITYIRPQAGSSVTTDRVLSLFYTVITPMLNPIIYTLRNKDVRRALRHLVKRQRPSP
In short: as §1

[19] = target: T19, OR10Q1 (Homo sapiens) (UniProt Q8NGQ4)
T19 sequence (whole entry): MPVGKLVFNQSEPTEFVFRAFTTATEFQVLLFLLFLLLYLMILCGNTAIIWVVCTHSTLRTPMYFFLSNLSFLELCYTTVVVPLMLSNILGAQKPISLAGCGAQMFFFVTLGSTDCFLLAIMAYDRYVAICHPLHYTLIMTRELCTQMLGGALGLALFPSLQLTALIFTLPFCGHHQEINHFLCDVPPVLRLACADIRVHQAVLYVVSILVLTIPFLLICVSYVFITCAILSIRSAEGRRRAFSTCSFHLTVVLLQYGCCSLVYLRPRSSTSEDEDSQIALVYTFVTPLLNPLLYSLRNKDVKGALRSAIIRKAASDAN
In short: as §1

Measured: odorant receptor agonist call

COc1cc(C(=O)O)ccc1O
inactive: [1]

CCCCCC(S)C(C)CO (stereo not given)
inactive: all assays above
